{"data": "Experimental data pooled from the literature", "HTR5A": "5-hydroxytryptamine receptor 5A (HTR5A, Homo sapiens, UniProt P47898)", "DRD4": "D(4) dopamine receptor (DRD4, Homo sapiens, UniProt P21917)", "Kir1 channel protein": "Kir1 channel protein (Aedes aegypti, UniProt L0EQS9)", "PIK3CD": "Phosphatidylinositol 4,5-bisphosphate 3-kinase catalytic subunit delta isoform (PIK3CD, Homo sapiens, UniProt O00329)", "note": "Lines come from different studies, so protocols differ."}
{"SMILES": "CCN(CC)c1ccc(C2Nc3ccc(C(=O)c4ccccc4)cc3NC3=C2C(=O)CC(C)(C)C3)cc1 (stereo not drawn)", "target": "HTR5A", "read-out": "cell-free assay", "method": "radioligand", "quantity": "Ki", "value": "7.96 µM"}
{"SMILES": "CC[C@@H]1C(=O)OC[C@@H]1Cc1cncn1C", "target": "Cytochrome P450 2E1 (CYP2E1, Homo sapiens, UniProt P05181)", "read-out": "binding", "quantity": "Kd", "value": "26.5 µM"}
{"SMILES": "Cc1cnc(-c2ccc(-c3ccc(NC(=O)Nc4c(F)cc(F)cc4F)cc3F)c3c2C(=O)NC3)[nH]1", "target": "Tyrosine-protein kinase BTK (BTK, Homo sapiens, UniProt Q06187)", "read-out": "binding", "method": "competition with immobilised ligand", "quantity": "Kd", "value": "0.027 µM"}
{"SMILES": "CCn1c(-c2nc3cc(C(=O)N4CCC[C@@H](N)C4)cc(OC)c3n2C)cc2cccnc21", "target": "Nuclear receptor subfamily 1 group I member 2 (NR1I2, Homo sapiens, UniProt O75469)", "read-out": "reporter gene", "mode": "agonist", "method": "luciferase", "quantity": "EC50", "value": "> 50.1 µM"}
{"SMILES": "COc1ccc(F)cc1C(=O)NCc1ccc(-c2nn([C@@H](C)C(F)(F)F)c(N)c2C(N)=O)cc1", "target": "Tyrosine-protein kinase BTK (BTK, Homo sapiens, UniProt Q06187, C481R)", "read-out": "phosphorylation in cells", "mode": "inhibitor", "quantity": "IC50", "value": "0.0126 µM"}
{"SMILES": "CCCCN1CCC(COC(=O)c2ccc(N)c(OCF)c2)CC1", "target": "HTR5A", "read-out": "cell-free assay", "method": "radioligand", "quantity": "Ki", "value": "> 10 µM"}
{"SMILES": "Oc1cccc(CCC2=NCCN2Cc2ccccc2)c1", "target": "DRD4", "read-out": "ligand displacement", "method": "radioligand", "quantity": "Ki", "value": "> 10 µM"}
{"SMILES": "O=S(=O)(c1ccc(F)cc1)N1CCN(c2ccc(C(F)(F)F)c(NCc3ccncc3)c2)CC1", "target": "Kir1 channel protein", "read-out": "ion flux", "mode": "inhibitor", "quantity": "IC50", "value": "4 to 9 µM"}
{"SMILES": "CN1CCN(c2ccc(Nc3ncc4cc(C#N)c(=O)n(C5CCCC5)c4n3)cc2)CC1", "target": "Calcium/calmodulin-dependent protein kinase type 1 (CAMK1, Homo sapiens, UniProt Q14012)", "read-out": "enzyme activity", "mode": "inhibitor", "quantity": "IC50", "value": "> 10 µM"}
{"SMILES": "O=C1c2ccccc2CCN1CCCCN1CCN(c2ccccn2)CC1", "target": "DRD4", "read-out": "ligand displacement", "method": "radioligand", "quantity": "Ki", "value": "0.0145 µM"}
{"SMILES": "CC1=C(O)C(=O)OC1C (stereo not drawn)", "target": "OR8D1 (Homo sapiens, UniProt Q8WZ84, R293A)", "read-out": "cAMP", "mode": "agonist", "method": "luciferase", "quantity": "EC50", "value": "13.5 µM"}
{"SMILES": "CS(=O)(=O)C1(CNCc2ccc(Br)c3cccnc23)CC1", "target": "HTR5A", "read-out": "ligand displacement", "method": "radioligand", "quantity": "Ki", "value": "0.178 µM"}
{"SMILES": "O=S(=O)(c1ccc(F)cc1)N1CCN(c2ccnc(NCc3ccncc3)c2)CC1", "target": "Kir1 channel protein", "read-out": "ion flux", "mode": "inhibitor", "quantity": "IC50", "value": "4 to 9 µM"}
{"SMILES": "CS(=O)(=O)C1(CNCc2cccc3cccnc23)CC1", "target": "HTR5A", "read-out": "ligand displacement", "method": "radioligand", "quantity": "Ki", "value": "0.0417 µM"}
{"SMILES": "CCC(=O)N1CCC(C(=O)N(C)CC(=O)N2CCN(c3nc(-c4cnc(N)nc4C(F)F)nc(N4CCOCC4)n3)CC2)CC1", "target": "PIK3CD", "read-out": "binding", "method": "competition with immobilised ligand", "quantity": "Kd", "value": "0.0049 µM"}
{"SMILES": "O=C1c2ccccc2CCN1CCCCN1CCN(c2cccc(Cl)c2Cl)CC1", "target": "HTR5A", "read-out": "ligand displacement", "method": "radioligand", "quantity": "Ki", "value": "0.773 µM"}
{"SMILES": "CC[C@H](NC(=O)[C@H](CS(=O)(=O)CC1CC1)N[C@@H](c1ccc(F)cc1)C(F)(F)F)C(=O)C(=O)NC1CC1", "target": "Cathepsin F (Homo sapiens, UniProt Q9UBX1)", "read-out": "enzyme activity", "mode": "inhibitor", "method": "fluorescence", "setting": "with preincubation", "quantity": "Ki", "value": "0.0047 µM"}
{"SMILES": "C=CC(=O)N1CCC(C(=O)N(C)CC(=O)N2CCN(c3nc(-c4cnc(N)nc4C(F)F)nc(N4CCOCC4)n3)CC2)CC1", "target": "PIK3CD", "read-out": "binding", "method": "competition with immobilised ligand", "quantity": "Kd", "value": "0.0022 µM"}
{"SMILES": "CC(C)c1nc2cc(OCCCCN3CCN(c4cccc5c4OCCO5)CC3)ccc2s1", "target": "HTR5A", "read-out": "ligand displacement", "method": "radioligand", "quantity": "Ki", "value": "0.33 µM"}
{"SMILES": "O=S(=O)(c1ccc(Cl)cc1)N1CCN(c2ccc(C(F)(F)F)c(NCc3ccncc3)c2)CC1", "target": "Kir1 channel protein", "read-out": "ion flux", "mode": "inhibitor", "quantity": "IC50", "value": "4 to 9 µM"}
{"SMILES": "CC(=O)N[C@@H](Cc1ccccc1)C(=O)N1CCC[C@H]1C(=O)N1CCC[C@H]1C(=O)N1CCC[C@H]1C(=O)N1CCC[C@H]1C(=O)O", "target": "Vasodilator-stimulated phosphoprotein (VASP, Homo sapiens, UniProt P50552)", "read-out": "binding", "method": "fluorescence", "quantity": "Kd", "value": "800 µM"}
{"SMILES": "COc1cc(F)cc2c(N3CCN4c5ccccc5OC[C@@H]4C3)c(C#N)nnc12 (single isomer, unassigned)", "target": "Metabotropic glutamate receptor 8 (GRM8, Homo sapiens, UniProt O00222)", "read-out": "calcium signal", "mode": "positive allosteric modulator", "quantity": "EC50", "value": "> 30 µM"}
{"SMILES": "CS(=O)(=O)N1CCN(c2ccc([N+](=O)[O-])c(NCc3cccnc3)c2)CC1", "target": "Kir1 channel protein", "read-out": "ion flux", "mode": "inhibitor", "quantity": "IC50", "value": "44 µM"}
{"SMILES": "Nc1nc2c(ncn2[C@@H]2O[C@H](COP(=O)(O)OP(=O)(O)O)[C@@H](OP(=O)(O)OP(=O)(O)O)[C@H]2O)c(=O)[nH]1", "target": "cmk (Escherichia coli, UniProt P0A6I0)", "read-out": "binding", "method": "ITC", "quantity": "Kd", "value": "79 µM"}
